In ChEMBL document CHEMBL4118263, “Synthesis, structure-activity relationship and molecular docking studies of 3-O-flavonol glycosides as cholinesterase inhibitors” (Bioorg Med Chem, 2018):

How the values were obtained:
Acetylcholinesterase = Acetylcholinesterase (Electrophorus electricus, UniProt O42275); test: Inhibition of electric eel AChE using acetylthiocholine iodide as substrate pretreated for 10 mins followed by substrate addition measured after 20 mins by Ellman's method
Cholinesterase = Cholinesterase (Equus caballus, UniProt P81908); test: Inhibition of horse serum BChE using butyrylthiocholine iodide as substrate pretreated for 10 mins followed by substrate addition measured after 20 mins by Ellman's method
Summary of the method: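 Horse serum BChE was preincubated 10 min with test sample (20, 40, 60, 80, 100 μM). Butyrylthiocholine chloride (0.2 mM) was then added with DTNB (0.5 mM) in phosphate buffer pH 8 and incubated 20 min at 37 °C. Run in triplicate; IC50 by simple linear regression.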

Cholinesterase, sequence (P81908 whole entry): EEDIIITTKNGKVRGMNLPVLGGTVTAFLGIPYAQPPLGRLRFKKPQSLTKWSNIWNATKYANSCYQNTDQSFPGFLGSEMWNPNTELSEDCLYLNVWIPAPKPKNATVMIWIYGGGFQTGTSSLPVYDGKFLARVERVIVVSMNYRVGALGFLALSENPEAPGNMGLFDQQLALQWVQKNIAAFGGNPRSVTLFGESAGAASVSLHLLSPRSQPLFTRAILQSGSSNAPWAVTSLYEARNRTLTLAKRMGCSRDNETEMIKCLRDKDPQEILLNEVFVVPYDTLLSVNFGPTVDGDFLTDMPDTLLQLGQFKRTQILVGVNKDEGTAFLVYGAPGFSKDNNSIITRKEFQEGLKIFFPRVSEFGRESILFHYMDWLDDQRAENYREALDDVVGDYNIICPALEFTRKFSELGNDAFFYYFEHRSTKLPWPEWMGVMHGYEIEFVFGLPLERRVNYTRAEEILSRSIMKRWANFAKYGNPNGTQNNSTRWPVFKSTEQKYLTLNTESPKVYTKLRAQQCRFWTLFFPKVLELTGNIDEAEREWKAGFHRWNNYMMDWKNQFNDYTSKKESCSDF
Acetylcholinesterase, sequence (O42275 whole entry): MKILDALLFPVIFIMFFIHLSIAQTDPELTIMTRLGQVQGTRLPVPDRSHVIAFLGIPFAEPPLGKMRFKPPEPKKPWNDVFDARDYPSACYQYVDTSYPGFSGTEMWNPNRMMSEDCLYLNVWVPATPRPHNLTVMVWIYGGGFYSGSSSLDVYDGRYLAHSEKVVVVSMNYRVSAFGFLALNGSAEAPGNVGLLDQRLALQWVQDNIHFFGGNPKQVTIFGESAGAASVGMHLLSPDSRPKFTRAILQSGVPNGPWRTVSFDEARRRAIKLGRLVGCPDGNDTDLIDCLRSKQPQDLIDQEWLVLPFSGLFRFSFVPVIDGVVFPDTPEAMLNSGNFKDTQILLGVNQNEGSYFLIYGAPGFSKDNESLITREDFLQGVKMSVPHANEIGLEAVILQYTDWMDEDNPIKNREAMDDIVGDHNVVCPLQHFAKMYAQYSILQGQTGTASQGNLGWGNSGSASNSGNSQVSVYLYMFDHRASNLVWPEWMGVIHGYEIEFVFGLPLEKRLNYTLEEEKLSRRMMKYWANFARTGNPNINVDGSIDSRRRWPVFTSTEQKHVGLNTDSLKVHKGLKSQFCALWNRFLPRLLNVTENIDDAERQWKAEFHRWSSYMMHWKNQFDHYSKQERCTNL

COc1ccc(-c2oc3ccccc3c(=O)c2O[C@@H]2O[C@H](COC(C)=O)[C@@H](OC(C)=O)[C@H](OC(C)=O)[C@H]2OC(C)=O)cc1
IC50 (Acetylcholinesterase): 20.7 µM | IC50 (Cholinesterase): 26 µM

CC(=O)OC[C@H]1O[C@@H](Oc2c(-c3ccc(CC(C)C)cc3)oc3ccccc3c2=O)[C@H](OC(C)=O)[C@@H](OC(C)=O)[C@@H]1OC(C)=O
IC50 (Acetylcholinesterase): 2.05 µM | IC50 (Cholinesterase): 5.42 µM

CC(=O)OC[C@H]1O[C@@H](Oc2c(-c3cccs3)oc3ccccc3c2=O)[C@H](OC(C)=O)[C@@H](OC(C)=O)[C@@H]1OC(C)=O
IC50 (Acetylcholinesterase): 18.5 µM | IC50 (Cholinesterase): 25.5 µM

CC(=O)OC[C@H]1O[C@@H](Oc2c(-c3ccc(Br)cc3)oc3cc(C)ccc3c2=O)[C@H](OC(C)=O)[C@@H](OC(C)=O)[C@@H]1OC(C)=O
IC50 (Acetylcholinesterase): 22.4 µM | IC50 (Cholinesterase): 30.6 µM

CC(=O)OC[C@H]1O[C@@H](Oc2c(-c3ccccc3C(=O)O)oc3ccccc3c2=O)[C@H](OC(C)=O)[C@@H](OC(C)=O)[C@@H]1OC(C)=O
IC50 (Acetylcholinesterase): 34 µM | IC50 (Cholinesterase): 48.4 µM

CC(=O)Nc1ccc(-c2oc3ccccc3c(=O)c2O[C@@H]2O[C@H](COC(C)=O)[C@@H](OC(C)=O)[C@H](OC(C)=O)[C@H]2OC(C)=O)cc1
IC50 (Acetylcholinesterase): 38.7 µM | IC50 (Cholinesterase): 39.7 µM

CC(=O)OC[C@H]1O[C@@H](Oc2c(-c3ccc(Br)cc3)oc3ccccc3c2=O)[C@H](OC(C)=O)[C@@H](OC(C)=O)[C@@H]1OC(C)=O
IC50 (Acetylcholinesterase): 10.2 µM | IC50 (Cholinesterase): 3.12 µM

CC(=O)OC[C@H]1O[C@@H](Oc2c(-c3ccccc3)oc3ccccc3c2=O)[C@H](OC(C)=O)[C@@H](OC(C)=O)[C@@H]1OC(C)=O
IC50 (Acetylcholinesterase): 103 µM | IC50 (Cholinesterase): 45.9 µM

CC(=O)OC[C@H]1O[C@@H](Oc2c(-c3cccc4ccccc34)oc3ccccc3c2=O)[C@H](OC(C)=O)[C@@H](OC(C)=O)[C@@H]1OC(C)=O
IC50 (Acetylcholinesterase): 36.4 µM | IC50 (Cholinesterase): 18.7 µM

CC(=O)OC[C@H]1O[C@@H](Oc2c(-c3ccc(F)cc3)oc3ccccc3c2=O)[C@H](OC(C)=O)[C@@H](OC(C)=O)[C@@H]1OC(C)=O
IC50 (Acetylcholinesterase): 29.2 µM | IC50 (Cholinesterase): 49.8 µM
